Experimental data reported in ChEMBL document CHEMBL1157475, “Selective influence on contextual memory: physiochemical properties associated with selectivity of benzodiazepine ligands at GABAA receptors containing the alpha5 subunit” (J Med Chem, 2008).
Calls of active or inactive are those of the source. No cut-off for these calls is given here.

Columns and labels:
[1] = target: T1, Gamma-aminobutyric acid receptor subunit alpha-5 (Homo sapiens, UniProt P18507+P31644+P47870); test: Binding affinity to GABAA alpha-5-beta-2-gamma-2 receptor
T1 sequence (P31644 whole entry): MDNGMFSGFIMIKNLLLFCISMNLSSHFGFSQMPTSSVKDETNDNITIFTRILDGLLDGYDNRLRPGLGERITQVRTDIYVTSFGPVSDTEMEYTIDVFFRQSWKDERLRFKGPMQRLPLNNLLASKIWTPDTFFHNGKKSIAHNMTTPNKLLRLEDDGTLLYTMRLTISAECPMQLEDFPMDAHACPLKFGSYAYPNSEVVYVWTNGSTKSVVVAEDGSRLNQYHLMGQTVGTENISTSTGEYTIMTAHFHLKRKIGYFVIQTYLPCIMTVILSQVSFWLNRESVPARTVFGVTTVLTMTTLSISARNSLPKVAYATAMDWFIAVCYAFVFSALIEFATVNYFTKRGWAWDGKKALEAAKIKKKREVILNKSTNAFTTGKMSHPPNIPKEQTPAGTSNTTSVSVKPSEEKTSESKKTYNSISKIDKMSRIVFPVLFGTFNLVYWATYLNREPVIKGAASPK
Method in brief: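 Sf-9 insect cells infected with baculovirus carrying α5, β2 and γ2 subunits in equimolar ratio (2 MOI), harvested 60 h post-infection, then homogenized in 50 mM Tris-HCl pH 7.7. Incubated 90 min at 0 °C in triplicate; filtration and scintillation counting.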

[2] = target: T2, GABA-A receptor; alpha-1/beta-3/gamma-2 (Homo sapiens, UniProt P14867+P18507+P28472); test: Binding affinity to GABAA alpha-1-beta-3-gamma-2 receptor; type: protein-complex assay
T2 sequence (P14867 whole entry): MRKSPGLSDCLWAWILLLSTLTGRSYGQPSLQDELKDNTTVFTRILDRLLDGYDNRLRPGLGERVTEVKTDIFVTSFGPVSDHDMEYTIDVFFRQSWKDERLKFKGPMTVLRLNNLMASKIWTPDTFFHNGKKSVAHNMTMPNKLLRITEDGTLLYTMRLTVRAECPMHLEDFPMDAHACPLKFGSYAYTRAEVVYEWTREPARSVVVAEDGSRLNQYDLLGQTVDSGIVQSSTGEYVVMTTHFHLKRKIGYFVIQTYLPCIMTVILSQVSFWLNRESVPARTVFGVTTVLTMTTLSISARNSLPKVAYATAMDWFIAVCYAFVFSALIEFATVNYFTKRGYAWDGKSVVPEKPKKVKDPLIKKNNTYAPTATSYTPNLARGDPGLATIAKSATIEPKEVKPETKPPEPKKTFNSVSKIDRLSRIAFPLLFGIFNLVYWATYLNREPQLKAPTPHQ
T2 sequence (P18507 whole entry): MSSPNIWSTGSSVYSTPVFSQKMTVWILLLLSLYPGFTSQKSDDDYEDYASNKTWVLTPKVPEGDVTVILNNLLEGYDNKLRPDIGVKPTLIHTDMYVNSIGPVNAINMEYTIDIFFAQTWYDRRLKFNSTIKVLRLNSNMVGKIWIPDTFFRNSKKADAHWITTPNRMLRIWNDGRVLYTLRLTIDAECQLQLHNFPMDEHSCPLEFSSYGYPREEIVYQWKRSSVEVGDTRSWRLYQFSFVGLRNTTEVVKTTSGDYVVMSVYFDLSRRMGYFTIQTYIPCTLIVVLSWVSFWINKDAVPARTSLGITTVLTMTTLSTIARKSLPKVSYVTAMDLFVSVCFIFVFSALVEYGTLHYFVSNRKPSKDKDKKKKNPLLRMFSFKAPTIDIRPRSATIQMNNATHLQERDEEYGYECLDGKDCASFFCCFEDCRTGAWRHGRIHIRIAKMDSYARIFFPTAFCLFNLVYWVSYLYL
T2 sequence (P28472 whole entry): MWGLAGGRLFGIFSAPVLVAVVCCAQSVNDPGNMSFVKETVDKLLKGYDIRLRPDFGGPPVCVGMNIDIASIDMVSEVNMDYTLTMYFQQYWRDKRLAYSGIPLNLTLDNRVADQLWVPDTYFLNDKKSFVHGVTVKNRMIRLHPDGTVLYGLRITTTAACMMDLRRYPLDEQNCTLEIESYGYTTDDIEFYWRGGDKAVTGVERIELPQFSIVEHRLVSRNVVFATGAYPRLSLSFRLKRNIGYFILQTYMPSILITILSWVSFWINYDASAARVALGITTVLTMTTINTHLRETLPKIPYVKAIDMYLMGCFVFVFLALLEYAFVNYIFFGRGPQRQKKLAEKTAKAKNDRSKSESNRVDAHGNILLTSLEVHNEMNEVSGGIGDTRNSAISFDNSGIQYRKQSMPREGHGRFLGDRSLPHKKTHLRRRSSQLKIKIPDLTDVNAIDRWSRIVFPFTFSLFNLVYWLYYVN

[3] = target: T1, Gamma-aminobutyric acid receptor subunit alpha-5; test: Displacement of [3H]Ro15-4513 from GABAA alpha-5-beta-2-gamma-2 receptor expressed in Sf9 baculovirus system
Method in brief: (§1)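 Homogenates of Sf-9 cells infected 60 h earlier with baculoviruses for each of the three subunits (2 MOI, equimolar), in 50 mM Tris-HCl pH 7.7. Competition against 0.5–1.0 nM [3H]-Ro15-4513, with unlabeled ligand from 40 pM to 10 µM (ethanol below 0.1%). Incubated 90 min at 0 °C, in triplicate. Separated by rapid filtration and read by scintillation counting.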

[4] = target: T3, Gamma-aminobutyric acid receptor subunit alpha-1 (Homo sapiens, UniProt P14867+P18507+P47870); test: Displacement of [3H]Ro15-4513 from GABAA alpha-1-beta-2-gamma-2 receptor expressed in Sf9 baculovirus system; method in brief: as §1
T3 sequence (P14867 whole entry): T2 sequence (P14867 whole entry)

[5] = target: T3, Gamma-aminobutyric acid receptor subunit alpha-1; test: Binding affinity to GABAA alpha-1-beta-2-gamma-2 receptor
[6] = Selectivity for GABAA alpha-5-beta-3-gamma-2 receptor over GABAA alpha-6-beta-3-gamma-2 receptor
[7] = target: T4, GABA A receptor alpha-4/beta-3/gamma-2 (Homo sapiens, UniProt P18507+P28472+P48169); test: Binding affinity to GABAA alpha-4-beta-3-gamma-2 receptor; type: protein-complex assay
T4 sequence (P48169 whole entry, one chain of several): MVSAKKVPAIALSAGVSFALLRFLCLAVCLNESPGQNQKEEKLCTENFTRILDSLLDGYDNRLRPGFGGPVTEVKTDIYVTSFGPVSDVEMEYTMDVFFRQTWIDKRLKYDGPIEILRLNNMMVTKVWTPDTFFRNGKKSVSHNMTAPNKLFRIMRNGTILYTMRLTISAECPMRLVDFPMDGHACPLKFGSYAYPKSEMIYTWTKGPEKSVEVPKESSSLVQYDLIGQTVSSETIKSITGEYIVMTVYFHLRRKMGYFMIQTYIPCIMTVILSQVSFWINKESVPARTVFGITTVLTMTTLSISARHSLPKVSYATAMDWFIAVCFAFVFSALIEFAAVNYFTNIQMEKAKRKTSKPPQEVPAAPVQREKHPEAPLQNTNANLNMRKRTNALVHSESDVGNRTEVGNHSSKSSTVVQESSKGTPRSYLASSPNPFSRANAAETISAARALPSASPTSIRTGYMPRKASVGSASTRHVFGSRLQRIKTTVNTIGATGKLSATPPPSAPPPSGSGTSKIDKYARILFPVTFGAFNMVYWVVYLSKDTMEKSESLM

[8] = target: T5, GABA-A receptor; alpha-6/beta-3/gamma-2 (Homo sapiens, UniProt P18507+P28472+Q16445); test: Activity at GABAA alpha-6-beta-3-gamma-2 receptor expressed in Xenopus oocytes assessed as potentiation of GABA-induced chloride current at 1 uM; type: cell-based; details: Oocyte
T5 sequence (Q16445 whole entry, one chain of several): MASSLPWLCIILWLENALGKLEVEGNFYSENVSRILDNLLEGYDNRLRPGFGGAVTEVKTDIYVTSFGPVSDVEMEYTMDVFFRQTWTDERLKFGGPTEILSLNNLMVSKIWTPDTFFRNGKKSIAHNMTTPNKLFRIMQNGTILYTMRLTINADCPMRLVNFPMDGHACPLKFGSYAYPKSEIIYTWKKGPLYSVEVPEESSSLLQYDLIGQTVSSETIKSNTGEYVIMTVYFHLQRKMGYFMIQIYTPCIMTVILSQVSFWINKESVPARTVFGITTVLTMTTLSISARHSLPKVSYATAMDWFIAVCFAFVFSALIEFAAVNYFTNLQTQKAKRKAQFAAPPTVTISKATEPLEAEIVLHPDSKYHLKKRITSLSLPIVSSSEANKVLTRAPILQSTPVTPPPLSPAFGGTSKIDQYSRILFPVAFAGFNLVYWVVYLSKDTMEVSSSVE

[9] = target: GABA-A receptor; alpha-2/beta-3/gamma-2 (Homo sapiens) (UniProt P18507+P28472+P47869); test: Activity at GABAA alpha-2-beta-3-gamma-2 receptor expressed in Xenopus oocytes assessed as potentiation of GABA-induced chloride current at 1 uM; type: cell-based; details: Oocyte
[10] = Selectivity for GABAA alpha-5-beta-3-gamma-2 receptor over GABAA alpha-2-beta-3-gamma-2 receptor
[11] = target: T4, GABA A receptor alpha-4/beta-3/gamma-2; test: Activity at GABAA alpha-4-beta-3-gamma-2 receptor expressed in Xenopus oocytes assessed as potentiation of GABA-induced chloride current at 1 uM; type: cell-based; details: Oocyte
[12] = Selectivity for GABAA alpha-5-beta-3-gamma-2 receptor over GABAA alpha-4-beta-3-gamma-2 receptor
[13] = Selectivity for GABAA alpha-5-beta-3-gamma-2 receptor over GABAA alpha-1-beta-3-gamma-2 receptor
Mus musculus [14] = test: Anticonvulsant activity in C57BL/6J mouse assessed as inhibition of increase in excitatory tone in brain at 30 mg/kg, ip; type: functional, organism-based; design: dose 30 mg/kg
Mus musculus [15] = test: Inhibition of scopolamine-induced impairment of contextual memory in C57BL/6J mouse at 10 mg/kg, ip after 24 hrs; type: functional, organism-based; design: dose 10 mg/kg
Method in brief: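 Male C57Bl/6 mice, 7–12 weeks old, given ip vehicle (0.9% saline with 2.5% encapsin), scopolamine 1.5 mg/kg, or scopolamine plus ligand. After 20 min: context exposure, then three 33 s tones (85 dB, 2.9 kHz), each ending with a 0.75 mA footshock. Freezing scored over 4 min in the same context 24 h later.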

[16] = target: T5, GABA-A receptor; alpha-6/beta-3/gamma-2; test: Binding affinity to GABAA alpha-6-beta-3-gamma-2 receptor; type: protein-complex assay
[17] = Selectivity for GABAA alpha-5-beta-3-gamma-2 receptor over GABAA alpha-3-beta-3-gamma-2 receptor

SMILES	Ki [2] [µM]	Kd [1] [µM]	Kd [5] [µM]	also measured
CCc1ncn2c3ccc(Cl)cc3c(=O)n(C)c12	0.408	–	–	Ki [1]: 0.182 µM
Cc1nn(Cc2nc(-c3cccc([N+](=O)[O-])c3)cs2)c(C)c1Br	–	–	–	IC50 [3]: > 10 µM; IC50 [4]: > 10 µM
CCCOc1cc2c(cn1)[nH]c1ccccc12	–	0.591	0.005	–
Nc1c(C(=O)c2ccc(Cl)cc2)sc2ccccc12	–	–	–	IC50 [3]: 1 µM; IC50 [4]: 1 µM
CCOC(=O)c1ncn2c1C1CCCN1C(=O)c1cc(C#C[Si](C)(C)C)ccc1-2 (stereo unspecified)	–	0.004	0.2	–
CSC1SC(C(=O)c2cccc([N+](=O)[O-])c2)C2CC(C)(C)CC(=O)C12 (stereo unspecified)	–	–	–	IC50 [3]: > 10 µM; IC50 [4]: > 10 µM
Cn1c(=O)c2cc(Cl)ccc2n2cnc(C(=O)OC(C)(C)C)c12	0.0173	–	–	Ki [1]: 0.00065 µM
CCOc1cc2c(cn1)[nH]c1ccccc12	–	0.826	0.0012	–
CSC1SC(C(=O)c2ccc(Cl)cc2)C2CC(C)(C)CC(=O)C12 (stereo unspecified)	–	–	–	IC50 [3]: 0.21 µM; IC50 [4]: 0.58 µM
CCOC(=O)c1ncn2c3ccc(C#C[Si](C)(C)C)cc3c(=O)n(C)c12	–	0.005	0.121	–
O=C1C2C=Nc3ccccc3C2=NN1c1ccccc1 (stereo unspecified) [CGS-8216]	–	0.2	0.0083	–
CC(C)(C)OC(=O)c1cc2c3ccccc3nc-2c[nH]1	–	0.111	0.001	–
Cn1c(=O)c2cc(C#C[Si](C)(C)C)ccc2n2cnc(C(=O)OC(C)(C)C)c12	–	0.058	0.197	–
CC(=O)NC1N=C(c2ccccc2)c2ccccc2NC1=O (stereo unspecified)	–	–	–	IC50 [3]: > 10 µM; IC50 [4]: > 10 µM
CCOCc1ncn2c3ccc(Cl)cc3c(=O)n(C)c12	0.5	–	–	Ki [1]: 0.083 µM
C#Cc1ccc2c(c1)C(c1ccccc1)=NCC(=O)N2C	–	0.007	0.076	–
COCc1c(C(=O)OC(C)C)ncc2[nH]c3ccc(OCc4ccccc4)cc3c12 [ABECARNIL]	–	0.0084	0.001	–

SMILES	Ki [2] [µM]	Kd [1] [µM]	Kd [5] [µM]	also measured
CC(=O)c1ncn2c3ccc(Cl)cc3c(=O)n(C)c12	17.5	–	–	Ki [1]: 2.61 µM
Cn1c(=O)c2cc(Cl)ccc2n2cnc(CO)c12	> 0.3	–	–	Ki [1]: > 0.3 µM
CSC1SC(C(=O)c2ccc(Cl)cc2)C2CCCC(=O)C12 (stereo unspecified)	–	–	–	IC50 [3]: 0.55 µM; IC50 [4]: 0.58 µM
CCOC(=O)c1[nH]cc2nc3cc(OC)c(OC)cc3c-2c1CC	–	0.001	0.008	–
COCc1ncn2c1CN(C)C(=O)c1cc(Cl)ccc1-2	0.92	–	–	Activity [6]: 20; Ki [7]: > 0.3 µM; Activity [8]: 4%; Activity [9]: 4%; Selectivity ratio [10]: 20; Activity [11]: 4%; Activity [12]: 20; Selectivity ratio [13]: 20; Activity (Mus musculus [14]): Active; Activity (Mus musculus [15]): Active; Ki [16]: 9 µM; Selectivity Index [17]: 20
CN1C(=O)CN=C(c2ccccc2)c2ccccc21	–	–	–	IC50 [3]: > 10 µM; IC50 [4]: > 10 µM
O=C1C2C=Nc3ccccc3C2=NN1c1ccc(Cl)cc1 (stereo unspecified) [CGS-9896]	–	0.04	0.0003	–
COc1ccc(-n2nc3c4ccccc4[nH]cc-3c2=O)cc1	–	0.005	0.0001	–
CCCCC(=O)c1ncn2c3ccc(Cl)cc3c(=O)n(C)c12	1.58	–	–	Ki [1]: 0.166 µM
CCOC(=O)c1cc2c(cn1)[nH]c1ccccc12	–	–	0.001	–
CSc1nccc(-c2ccc(S(=O)(=O)Nc3ccc(Cl)cc3)s2)n1	–	–	–	IC50 [3]: > 10 µM; IC50 [4]: 0.47 µM
CCCCCc1ncn2c3ccc(Cl)cc3c(=O)n(C)c12	2.05	–	–	Ki [1]: 0.369 µM
COC(=O)c1cc2c(cn1)[nH]c1ccccc12 [BETA-CCM]	–	0.058	0.001	–
Cn1c(=O)c2cc(Cl)ccc2n2cnc(CCl)c12	0.5	–	–	Ki [1]: 0.5 µM
Cn1c(=O)c2cc(Cl)ccc2n2cnc(C(=O)OCC3CC3)c12	0.0164	–	–	Ki [1]: 0.0098 µM
CCOC(=O)c1ncn2c1[C@@H]1CCN1C(=O)c1cc(C#C[Si](C)(C)C)ccc1-2	–	0.0026	0.083	–
